# Measured values taken from PubChem BioAssay AID504504 (Broad Institute, 2011).
# Records with an inconclusive call do not appear. Calls of active or inactive are those of the source.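 The calls were made as follows: active = growth-lowering compounds whose fitted AC50 is at most ten times their top valid dose; inconclusive = flat fit with 30 to 70% inhibition, or unreliable fit; inactive = the rest.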
# Assays:
# [1] = system: C. albicans CaCi-8 + fluconazole, Alamar Blue growth, 48 h; assay: growth inhibition of resistant C. albicans CaCi-8, dose response, with fluconazole, powder samples, set 10 (AID 504504)
# Procedure, shortened: (§1)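 Probe or stimulus: fluconazole 8 µg/mL; Assay system: Candida albicans CaCi-8, a fluconazole-resistant clinical strain; Amount: inoculum OD600 0.00015; Medium: defined RPMI 1640 medium with MOPS, glucose, uridine; Schedule: 48 h at 37 °C, then dye 2 h RT; Detection: Alamar Blue fluorescence, excitation 544 nm, emission 590 nm.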
# [2] = as above; details: C. albicans CaCi-8 + fluconazole, Alamar Blue growth, 48 h; at 26 µM (top of the series)
# Procedure, shortened: as §1
Structure (SMILES),AC50 [1],"activity change, negative = growth inhibition [2]"
O=C(Cn1c2ccccc2c2nc3n(c(=O)c21)CCS3)N1CCCC1,1970 nM,–
O=C(Cn1c2ccc(F)cc2c2nc3n(c(=O)c21)CCS3)N1CCC(F)(F)CC1,–,60.6% (inactive)
O=C(Cn1c2ccccc2c2nc3n(c(=O)c21)CCS3)N1CC=CC1,2020 nM,–
O=C(Cn1c2ccc(F)cc2c2nc3n(c(=O)c21)CCS3)N1CC=CC1,–,65% (inactive)
CC1CCN(CCn2c3ccccc3c3nc4n(c(=O)c32)CCS4)CC1,–,-17.5% (inactive)
COC(=O)n1nc(-c2ccccc2)c2ccccc21,–,11.4% (inactive)
CCc1nn(CC(=O)OC)c2ccccc12,–,-7.82% (inactive)
COC(=O)Cn1nc(-c2cccc(C)c2)c2ccccc21,702 nM,–
O=C(Cn1c2ccc(F)cc2c2nc3n(c(=O)c21)CCS3)N1CCC(F)(F)C1,–,32% (inactive)
O=C(O)Cn1c2ccccc2c2nc3n(c(=O)c21)CCS3,–,-4.73% (inactive)
COC(=O)Cn1nc(-c2cccc(F)c2)c2ccccc21,1840 nM,–
COC(=O)Cn1nc(C2CC2)c2ccccc21,–,-23.8% (inactive)
O=C(Cn1c2ccccc2c2nc3n(c(=O)c21)CCS3)N1CCCCC1,2170 nM,–
O=C(Cn1c2ccccc2c2nc3n(c(=O)c21)CCS3)N1CCC(F)(F)C1,6690 nM,–
O=C(Cn1c2ccc(F)cc2c2nc3n(c(=O)c21)CCS3)N1CCCC1,–,15.4% (inactive)
COC(=O)Cn1nc(C2CCCCC2)c2ccccc21,3440 nM,–
c1ccc(-c2nn(Cc3nnco3)c3ccccc23)cc1,21800 nM,–
CC1(O)CN(C(=O)Cn2c3ccccc3c3nc4n(c(=O)c32)CCS4)C1,> 26000 nM (inactive),–
COC(=O)Cn1nc(-c2cnco2)c2ccccc21,–,-17.4% (inactive)
O=C(O)Cn1c2ccc(F)cc2c2nc3n(c(=O)c21)CCS3,–,-8.94% (inactive)
COC(=O)Cn1nc(-c2cccc(OC)c2)c2ccccc21,607 nM,–
COC(=O)Cn1c2ccc(F)cc2c2nc3n(c(=O)c21)CCS3,2990 nM,–
COC(=O)Cn1nc(-c2cscn2)c2ccccc21,18300 nM,–
COC(=O)Cn1nc(C(C)(C)C)c2ccccc21,–,-4.79% (inactive)
